Tests used:
Mu-type opioid receptor [1] = biological target: T1, Mu-type opioid receptor (Rattus norvegicus, UniProt P33535); experiment: Inhibitory activity against [3H]DAMGO binding to Opioid receptor mu 1 in rat brain membranes; type: cell membranes
Summary of the method: (§1)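 Rat brain minus cerebellum homogenised in 0.32 M sucrose/10 mM Tris-HCl and spun. The pellet was preincubated 1 h to strip endogenous opioids. GF/B filtration, scintillation counting.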

Mu-type opioid receptor [2] = biological target: T1, Mu-type opioid receptor; experiment: Binding affinity towards Opioid receptor mu 1 by displacing [3H]DAMGO in rat brain membranes.; type: cell membranes; summary of the method: as §1
[3] = Potency for inhibition of forskolin-stimulated cyclic AMP accumulation in SH-SY5Y cells; type: functional, cell-based; conditions: Homo sapiens
Summary of the method: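 SH-SY5Y cells at 85-100% confluence in 24-well plates, in serum-free F12/DMEM with 0.5 mM IBMX, protease inhibitors and DADLE δ-blocker, 10 min at 37 °C. Then 10 µM forskolin plus ligand over a concentration range, 15 min at 37 °C. Ethanol extraction, cAMP measured by commercial kit. Triplicate wells averaged, IC50 fitted.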

T1 sequence (P33535 whole entry): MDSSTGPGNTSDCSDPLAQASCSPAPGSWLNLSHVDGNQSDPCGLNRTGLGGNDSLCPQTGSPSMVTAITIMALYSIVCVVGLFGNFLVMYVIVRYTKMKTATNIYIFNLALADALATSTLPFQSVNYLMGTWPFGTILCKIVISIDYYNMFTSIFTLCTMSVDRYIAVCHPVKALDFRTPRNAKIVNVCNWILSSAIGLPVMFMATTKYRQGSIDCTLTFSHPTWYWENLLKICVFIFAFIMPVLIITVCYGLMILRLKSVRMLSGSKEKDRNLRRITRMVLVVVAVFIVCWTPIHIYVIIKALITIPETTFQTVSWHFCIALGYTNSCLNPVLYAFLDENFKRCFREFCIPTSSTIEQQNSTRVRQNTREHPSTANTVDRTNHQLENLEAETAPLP

Compound `NC(=O)C[C@H](Cc1ccccc1)NC(=O)[C@H](Cc1c[nH]c2ccccc12)NC(=O)[C@@H]1CCCN1C(=O)[C@@H](N)Cc1ccc(O)cc1` has an IC50 (Mu-type opioid receptor [1]) of 80.1 nM and a Ki (Mu-type opioid receptor [2]) of 79 nM.

`NC(=O)[C@H](Cc1ccccc1)NC(=O)[C@H](Cc1c[nH]c2ccccc12)NC(=O)C[C@@H]1CCCN1C(=O)[C@@H](N)Cc1ccc(O)cc1` showed an IC50 [3] of 6.53 nM, an IC50 (Mu-type opioid receptor [1]) of 4 nM and a Ki (Mu-type opioid receptor [2]) of 2.1 nM.

With `NC(=O)[C@H](Cc1ccccc1)NC(=O)[C@H](Cc1c[nH]c2ccccc12)NC(=O)C[C@H]1CCCN1C(=O)[C@@H](N)Cc1ccc(O)cc1` the IC50 [3] was 45 nM, the IC50 (Mu-type opioid receptor [1]) was 79 nM and the Ki (Mu-type opioid receptor [2]) was 67 nM.

`NC(=O)[C@H](Cc1ccccc1)NC(=O)[C@H](Cc1c[nH]c2ccccc12)NC(=O)[C@@H]1CCCN1C(=O)[C@@H](N)Cc1ccc(O)cc1` [ENDOMORPHIN-1] showed an IC50 [3] of 19.1 nM.

With `NC(=O)[C@H](Cc1ccccc1)NC(=O)[C@H](Cc1c[nH]c2ccccc12)NC(=O)[C@@H]1CCCN1C(=O)C[C@@H](N)Cc1ccc(O)cc1` the IC50 (Mu-type opioid receptor [1]) was 990 nM and the Ki (Mu-type opioid receptor [2]) was 26 nM.

In the case of `NC(=O)[C@H](Cc1ccccc1)NC(=O)C[C@H](Cc1c[nH]c2ccccc12)NC(=O)[C@@H]1CCCN1C(=O)[C@@H](N)Cc1ccc(O)cc1`, the IC50 (Mu-type opioid receptor [1]) is reported as 23.3 nM and the Ki (Mu-type opioid receptor [2]) is reported as 73 nM.

`C[C@@H](NC(=O)[C@@H](N)Cc1ccc(O)cc1)C(=O)NCC(=O)N(C)[C@@H](Cc1ccccc1)C(=O)NCCO` [DAMGO] gave an IC50 [3] of 1.1 nM.

From ChEMBL document CHEMBL1135467 (J Med Chem, 2002)
